Source: PMC6153967 (CNS Drugs, 2018)
Several values for one entry are separate records, joined by “and”; a condition that tells them apart may be missing. Equal entries are not always repeated. Where two headings read alike, the source gives them in different places. One block for each compound: values may come before it.

Columns and labels:
[1] = both phase III trials, subjects receiving active drug; cited from earlier work
[2] = cited from earlier work
[3] = molecular target: Recombinant human Aβ42 peptide (Homo sapiens, UniProt P05067); test: IMS–MS anti-Aβ42 oligomer activity; type: biochemical; details: for Inhibition of Aβ42 oligomer formation (in words): 1000:1, 24 h in vitro
In short: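 Recombinant human Aβ42 was reconstituted in LC–MS-grade water as a 5 mg/ml stock and diluted to 22 pmol/µl final. Test compound in water was diluted to […] and 22,000 pmol/µl solutions for 100- and 1000-fold molar excess. Mixtures were incubated at room temperature for 0, 4 and 24 h. Samples were analysed by direct infusion on a traveling-wave IMS Q-TOF: positive sensitivity mode, m/z 500–4000, with drift times used to resolve monomer and oligomers.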

[4] = tramiprosate phase III NA trial; cited from earlier work
[5] = Brain penetration after single oral dose in Sprague Dawley rats; type: in vivo, male Sprague Dawley rats; details: oral 30 mg/kg
In short: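 Fasted male Sprague Dawley rats received test compound in saline by oral gavage at 30 mg/kg. Terminal plasma, CSF and brain were taken at 1, 2, 6 and 24 h, three rats per time point. Brains were perfused to remove blood before processing. All matrices were assayed by LC–MS/MS. AUC ratios were derived from mean concentration–time curves.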

[6] = ref Alzheon, data on file, cited from earlier work
[7] = Oral and intravenous pharmacokinetics in Sprague Dawley rats; type: in vivo; details: male, rat, plasma, 10 mg/kg; for Vd: intravenous 10 mg/kg
In short: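 Fasted male Sprague Dawley rats, n = 3 per group, received test compound in saline orally by gavage (30 mg/kg) or as an IV bolus (10 mg/kg). Serial blood was drawn at 0.25, 0.5, 1, 2, 4, 8 and 24 h into K2EDTA and centrifuged to plasma. Plasma was stored at –80 °C and assayed by LC–MS/MS. Parameters were calculated from mean concentration–time curves.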

[8] = type: in vivo, human; details: tramiprosate 150 mg BID, week 78
In short: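 Retrospective lumbar CSF from six patients with AD in the phase III trial, sampled at week 78 of dosing. The metabolite was quantified by a validated LC–MS/MS method in a separate bioanalytical laboratory.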

[9] = type: in vivo, human; details: drug-naïve
In short: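 CSF came from 64 untreated patients with cognitive deficits (MMSE 15–30). Sampling: lumbar puncture at L3–L5, supine, atraumatic needle, 8–11 a.m. Spun 5 min at 2000 rpm at room temperature, aliquoted into polypropylene, stored at –80 °C. Samples were derivatized with EDC/TFEA for 30 min at room temperature and centrifuged. The supernatant went to LC–MS/MS. Identity was set by retention time and two transition ions against reference standard. LOQ 0.1 ng/ml; range 0.1–1000 ng/ml.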

Recombinant human Aβ42 peptide, sequence (P05067 672-713): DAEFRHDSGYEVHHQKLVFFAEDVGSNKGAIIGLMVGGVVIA

Inhibition of Aβ42 oligomer formation (in words) [3]: complete inhibition
SMILES: NCCCS(=O)(=O)O [Tramiprosate, reference compound]
Cases of ARIA-E in brain MRI safety analyses [1]: no cases
Steady-state brain penetration [2]: approximately 40%
Estimated mean concentration in the brain [4]: ~ 130 nM

Brain/plasma AUC ratio (brain penetration) [5]: 25.3%
clearance [7]: 45 mL/min/kg
Vd ([7]; Vss): 12.9 L/kg
Vd ([7]; Vz): 43.6 L/kg
concentration at 78 week ([8]; human, CSF, oral, 150 mg BID, Minimum–maximum 3-SPA concentration in CSF): 112 to 232 nM
Median 3-SPA concentration in CSF [8]: 19.8 ng/ml and 128.6 nM
Aβ42 oligomer species not inhibited ([3]; 1000:1, after 4 h incubation): dimers, trimers, and pentamers
Aβ42 oligomer species not inhibited ([3]; 1000:1, after 24 h incubation): pentamers
Concentration of 3-SPA in CSF, median ([9]; all patients): 1.7 ng/ml and 10.8 nM
Concentration of 3-SPA in CSF, median ([9]; female): 1.6 ng/ml and 10.4 nM
Concentration of 3-SPA in CSF, minimum–maximum ([9]; female): 0.6–4.3 ng/ml and 4.2–27.7 nM
Concentration of 3-SPA in CSF, mean ± SD ([9]; female (N 37)): 1.7 ± 0.7 ng/ml and 11.2 ± 4.4 nM
Concentration of 3-SPA in CSF, median ([9]; male): 1.7 ng/ml and 11.1 nM
Concentration of 3-SPA in CSF, minimum–maximum ([9]; male): 0.8–3.8 ng/ml and 5.5–24.7 nM
Concentration of 3-SPA in CSF, mean ± SD ([9]; male (N 27)): 1.9 ± 0.6 ng/ml and 12.5 ± 4.1 nM
SMILES: O=C(O)CCS(=O)(=O)O [3-SPA, 3-sulfopropanoic acid]
Sustained 3-SPA levels (plasma AUC) ([6]; at 2000 mg/kg ALZ-801 NOAEL, 28-day rat study): 180 millimolar (AUC in h × nM)
Inhibition of Aβ42 oligomer formation (in words) [3]: Near complete prevention of formation of Aβ42 oligomers except for pentamers

SMILES: CC(C)[C@H](N)C(=O)NCCCS(=O)(=O)O [ALZ-801]
NOAEL ([6]; 1-month (28-day) rat study): 2000 mg/kg
NOAEL ([6]; 6-month rat study): 1500 mg/kg
Improvement in brain penetration ([2]; PK/PD projections using 14C tramiprosate): ~ 30%
